In brackets after ≈: the same amount, converted by molar mass.
Experiments:
Type in all cases: functional
Candida albicans = experiment: Antifungal activity against Candida albicans ATCC 10213
Outline: (§1)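 CLSI M27-A3 broth microdilution in RPMI-1640 buffered to pH 7.0 with MOPS. Inoculum 1-5 × 10^3 CFU/mL. Compound twofold dilutions from 250 to 0.24 µg/ml, final DMSO <1%. Incubated at 35 °C in a moist, dark chamber and read at 48 h. MIC is the lowest concentration giving total growth inhibition. For MFC, 5 µL from clear wells was plated in duplicate on SDA; MFC is the lowest concentration with no growth.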

Candida tropicalis = experiment: Antifungal activity against Candida tropicalis C 131 2000; outline: as §1
Saccharomyces cerevisiae = experiment: Antifungal activity against Saccharomyces cerevisiae ATCC 9763; outline: as §1
Cryptococcus neoformans = experiment: Antifungal activity against Cryptococcus neoformans ATCC 32264; outline: as §1
Aspergillus fumigatus = experiment: Antifungal activity against Aspergillus fumigatus ATCC 26934
Outline: (§2)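 Broth microdilution per CLSI M38-A2 in RPMI-1640 with MOPS at pH 7.0. Inoculum 1-5 × 10^3 CFU/mL, with twofold compound dilutions spanning 250-0.24 µg/ml (final DMSO <1%). Plates incubated at 35 °C, moist and dark, and read when the control fungus had grown. MIC is total growth inhibition. MFC comes from subculturing clear wells in duplicate onto SDA.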

Aspergillus flavus = experiment: Antifungal activity against Aspergillus flavus ATCC 9170; outline: as §2
Aspergillus niger = experiment: Antifungal activity against Aspergillus niger ATCC 9029; outline: as §2
Nannizzia gypsea = experiment: Antifungal activity against Microsporum gypseum C 115 2000
Outline: (§3)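 Dermatophytes tested by CLSI M38-A2 microdilution in MOPS-buffered RPMI-1640 at pH 7.0. Inoculum 1-5 × 10^3 CFU/mL; compounds 250 to 0.24 µg/ml in twofold steps, final DMSO <1%. Incubated at 28 °C in a moist, dark chamber and read according to control growth. MIC is the lowest concentration with complete inhibition. MFC is the lowest concentration with no growth after duplicate subculture on SDA.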

Trichophyton rubrum = experiment: Antifungal activity against Trichophyton rubrum C 113 2000; outline: as §3
[1] = tested on: Trichophyton mentagrophytes; experiment: Antifungal activity against Trichophyton mentagrophytes ATCC 9972; outline: as §3

Compound	MIC (Candida albicans) [µg/mL]	MIC (Candida tropicalis) [µg/mL]	MIC (Saccharomyces cerevisiae) [µg/mL]	MIC (Cryptococcus neoformans) [µg/mL]	MIC (Aspergillus fumigatus) [µg/mL]	MIC (Aspergillus flavus) [µg/mL]	MIC (Aspergillus niger) [µg/mL]	MIC (Nannizzia gypsea) [µg/mL]	MIC (Trichophyton rubrum) [µg/mL]	MIC [1] [µg/mL]	MFC (Candida albicans) [µg/mL]	MFC (Candida tropicalis) [µg/mL]	MFC (Saccharomyces cerevisiae) [µg/mL]	MFC (Cryptococcus neoformans) [µg/mL]	MFC (Aspergillus fumigatus) [µg/mL]	MFC (Aspergillus flavus) [µg/mL]	MFC (Aspergillus niger) [µg/mL]	MFC (Nannizzia gypsea) [µg/mL]	MFC (Trichophyton rubrum) [µg/mL]	MFC [1] [µg/mL]
O=C1CCC(=O)N1CCc1ccccc1	> 250	> 250	> 250	> 250	> 250	> 250	> 250	> 250	> 250	> 250	> 250	> 250	> 250	> 250	> 250	> 250	> 250	> 250	> 250	> 250
O=C1CCC(=O)N1CCCc1ccccc1	> 250	> 250	> 250	> 250	> 250	> 250	> 250	> 250	> 250	> 250	> 250	> 250	> 250	> 250	> 250	> 250	> 250	> 250	> 250	> 250
O=C1CCC(=O)N1CCCCc1ccccc1	> 250	> 250	> 250	> 250	> 250	> 250	> 250	> 250	> 250	> 250	> 250	> 250	> 250	> 250	> 250	> 250	> 250	> 250	> 250	> 250
O=C1C=CC(O)N1Cc1ccccc1 (stereo not given)	> 250	> 250	> 250	250 (≈ 1320 µM)	> 250	> 250	> 250	> 250	> 250	> 250	> 250	> 250	> 250	> 250	> 250	> 250	> 250	> 250	> 250	> 250
O=C1C=CC(O)N1CCc1ccccc1 (stereo not given)	62.5 (≈ 308 µM)	250 (≈ 1230 µM)	250 (≈ 1230 µM)	62.5 (≈ 308 µM)	> 250	> 250	> 250	62.5 (≈ 308 µM)	62.5 (≈ 308 µM)	31.2 (≈ 154 µM)	125 (≈ 615 µM)	> 250	> 250	> 250	> 250	> 250	> 250	125 (≈ 615 µM)	125 (≈ 615 µM)	62.5 (≈ 308 µM)
O=C1C=CC(O)N1CCCc1ccccc1 (stereo not given)	62.5 (≈ 288 µM)	125 (≈ 575 µM)	62.5 (≈ 288 µM)	62.5 (≈ 288 µM)	125 (≈ 575 µM)	250 (≈ 1150 µM)	> 250	62.5 (≈ 288 µM)	62.5 (≈ 288 µM)	31.2 (≈ 144 µM)	> 250	250 (≈ 1150 µM)	125 (≈ 575 µM)	> 250	250 (≈ 1150 µM)	> 250	> 250	125 (≈ 575 µM)	250 (≈ 1150 µM)	62.5 (≈ 288 µM)
O=C1C=CC(O)N1CCCCc1ccccc1 (stereo not given)	> 250	> 250	> 250	250 (≈ 1080 µM)	> 250	> 250	> 250	125 (≈ 540 µM)	62.5 (≈ 270 µM)	62.5 (≈ 270 µM)	> 250	> 250	> 250	> 250	> 250	> 250	> 250	250 (≈ 1080 µM)	250 (≈ 1080 µM)	125 (≈ 540 µM)
CC1=CC(=O)N(CCCc2ccccc2)C1O (stereo not given)	> 250	> 250	> 250	250 (≈ 1080 µM)	> 250	> 250	> 250	250 (≈ 1080 µM)	250 (≈ 1080 µM)	250 (≈ 1080 µM)	> 250	> 250	> 250	> 250	> 250	> 250	> 250	> 250	> 250	> 250
CC1=CC(=O)N(CCCCc2ccccc2)C1O (stereo not given)	> 250	> 250	> 250	> 250	> 250	> 250	> 250	> 250	> 250	> 250	> 250	> 250	> 250	> 250	> 250	> 250	> 250	> 250	> 250	> 250
O=C1CCC(=O)N1Cc1ccccc1	> 250	> 250	> 250	> 250	> 250	> 250	> 250	> 250	> 250	> 250	> 250	> 250	> 250	> 250	> 250	> 250	> 250	> 250	> 250	> 250
O=C1CCC(=O)N1c1ccccc1	> 250	> 250	> 250	> 250	> 250	> 250	> 250	> 250	> 250	> 250	> 250	> 250	> 250	> 250	> 250	> 250	> 250	> 250	> 250	> 250

More lines, main results first:

MIC (Candida albicans) [µg/mL]	MIC (Candida tropicalis) [µg/mL]	MIC (Saccharomyces cerevisiae) [µg/mL]	MIC (Cryptococcus neoformans) [µg/mL]	MIC (Aspergillus fumigatus) [µg/mL]	MIC (Aspergillus flavus) [µg/mL]	MIC (Aspergillus niger) [µg/mL]	MIC (Nannizzia gypsea) [µg/mL]	MIC (Trichophyton rubrum) [µg/mL]	MIC [1] [µg/mL]	Compound	MFC (Candida albicans) [µg/mL]	MFC (Candida tropicalis) [µg/mL]	MFC (Saccharomyces cerevisiae) [µg/mL]	MFC (Cryptococcus neoformans) [µg/mL]	MFC (Aspergillus fumigatus) [µg/mL]	MFC (Aspergillus flavus) [µg/mL]	MFC (Aspergillus niger) [µg/mL]	MFC (Nannizzia gypsea) [µg/mL]	MFC (Trichophyton rubrum) [µg/mL]	MFC [1] [µg/mL]
> 250	> 250	> 250	250 (≈ 1430 µM)	> 250	> 250	> 250	> 250	> 250	> 250	O=C1C=CC(O)N1c1ccccc1 (stereo not given)	> 250	> 250	> 250	> 250	> 250	> 250	> 250	> 250	> 250	> 250
> 250	> 250	> 250	250 (≈ 1320 µM)	> 250	> 250	> 250	> 250	> 250	> 250	CC1=CC(=O)N(c2ccccc2)C1O (stereo not given)	> 250	> 250	> 250	> 250	> 250	> 250	> 250	> 250	> 250	> 250
> 250	> 250	> 250	> 250	> 250	> 250	> 250	> 250	> 250	> 250	CC1=CC(=O)N(Cc2ccccc2)C1O (stereo not given)	> 250	> 250	> 250	> 250	> 250	> 250	> 250	> 250	> 250	> 250
> 250	> 250	> 250	> 250	> 250	> 250	> 250	> 250	> 250	> 250	CC1=CC(=O)N(CCc2ccccc2)C1O (stereo not given)	> 250	> 250	> 250	> 250	> 250	> 250	> 250	> 250	> 250	> 250
> 250	> 250	> 250	> 250	> 250	> 250	> 250	> 250	> 250	> 250	CC1=CC(O)N(c2ccccc2)C1=O (stereo not given)	> 250	> 250	> 250	> 250	> 250	> 250	> 250	> 250	> 250	> 250
> 250	> 250	> 250	> 250	> 250	> 250	> 250	> 250	> 250	> 250	CC1=CC(O)N(Cc2ccccc2)C1=O (stereo not given)	> 250	> 250	> 250	> 250	> 250	> 250	> 250	> 250	> 250	> 250
